The source of these data is ChEMBL document CHEMBL2380254, “Optimization of tocotrienols as antiproliferative and antimigratory leads” (Eur J Med Chem, 2013).

Assay type in all cases: functional
One test has as its system HL-60(TB). Description: Growth inhibition of human HL-60(TB) cells assessed as cell growth at 10 uM after 48 hrs by sulforhodamine B assay. The following applies: HL-60, 48 h, read-out: Activity. The procedure, abridged: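 NCI-60 single-dose screen run at 10 µM on HL-60(TB) suspension cells in RPMI 1640 with 5% FBS and 2 mM L-glutamine. Cells were preincubated for 24 h, with a time-zero plate fixed then. Exposure lasted 48 h at 37 °C. Settled cells were fixed with TCA (16% final), stained with SRB and read at 515 nm. Percent growth is relative to control and T0.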
(In general: The SRB assay estimates cell density from bound dye.)

The test system of another test is SW-620. In words: Growth inhibition of human SW620 cells assessed as cell growth at 10 uM after 48 hrs by sulforhodamine B assay. The following applies: SW-620, 48 h, read-out: Activity. The procedure, abridged: (§1)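 Single-dose NCI-60 test at 10 µM. Cells were grown in RPMI 1640 with 5% FBS and 2 mM L-glutamine, preincubated 24 h, with T0 plates TCA-fixed. Exposure was 48 h at 37 °C, 5% CO2. Cells were fixed with cold TCA (final 10%, 4 °C, 60 min), stained with SRB and read at 515 nm. Percent growth was taken relative to T0 and untreated control; negative values denote cell kill.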

For another test, the system named is OVCAR-4. In words: Growth inhibition of human OVCAR4 cells assessed as cell growth at 10 uM after 48 hrs by sulforhodamine B assay. The following applies: OVCAR-4, 48 h, read-out: Activity. The procedure, abridged: (§2)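 Single-dose NCI-60 screen: adherent cells in RPMI 1640 with 5% FBS were exposed to 10 µM for 48 h at 37 °C after a 24 h preincubation. They were fixed in situ with cold TCA (10% final), stained with 0.4% SRB in 1% acetic acid, solubilized in 10 mM Tris base, and read at 515 nm. Percent growth was taken relative to time-zero and control plates.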

A further test has as its system UACC-62. In words: Growth inhibition of human UACC62 cells assessed as cell growth at 10 uM after 48 hrs by sulforhodamine B assay. The following applies: UACC-62, 48 h, read-out: Activity. The essentials:
as §1

For the next test, the system named is T47D. Description: Growth inhibition of human T47D cells assessed as cell growth at 10 uM after 48 hrs by sulforhodamine B assay. The following applies: read-out: Activity. The essentials:
as §1

The nature of test [1]: Growth inhibition of human Hs 578T cells assessed as cell growth at 10 uM after 48 hrs by sulforhodamine B assay. The following applies: read-out: Activity. The essentials:
(§3)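 NCI-60 single-dose screen at 10 µM: cells in RPMI 1640 with 5% FBS, preincubated 24 h, then exposed 48 h at 37 °C. TCA fixation (16% final for suspension cells), SRB staining, absorbance 515 nm. Percent growth relative to time-zero and untreated control plates; negative values indicate cell kill.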

The nature of test [2]: Growth inhibition of human HCC2998 cells assessed as cell growth at 10 uM after 48 hrs by sulforhodamine B assay. The following applies: HCC 2998, 48 h, read-out: Activity. The essentials: as §3
The next test relates to Malme-3M. In words: Growth inhibition of human MALME-3M cells assessed as cell growth at 10 uM after 48 hrs by sulforhodamine B assay. The following applies: read-out: Activity. The procedure, abridged: as §2
Another test concerns K562. Description: Growth inhibition of human K562 cells assessed as cell growth at 10 uM after 48 hrs by sulforhodamine B assay. The following applies: K562, 48 h, read-out: Activity. The essentials: as §3
Test [3] is described as follows: Growth inhibition of human NCI-ADR-RES cells assessed as cell growth at 10 uM after 48 hrs by sulforhodamine B assay. The following applies: read-out: Activity. The procedure, abridged:
as §2

The subject of another test is SNB-75. In words: Growth inhibition of human SNB75 cells assessed as cell growth at 10 uM after 48 hrs by sulforhodamine B assay. The following applies: SNB-75, 48 h, read-out: Activity. The procedure, abridged: as §1
The test system of the next test is CAKI-1. Description: Growth inhibition of human CAKI-1 cells assessed as cell growth at 10 uM after 48 hrs by sulforhodamine B assay. The following applies: CAKI-1, 48 h, read-out: Activity. The essentials:
as §3

The subject of the next test is CCRF-CEM. In words: Growth inhibition of human CCRF-CEM cells assessed as cell growth at 10 uM after 48 hrs by sulforhodamine B assay. The following applies: read-out: Activity. The procedure, abridged:
as §3

The next test concerns PC-3. Description: Growth inhibition of human PC3 cells assessed as cell growth at 10 uM after 48 hrs by sulforhodamine B assay. The following applies: PC-3, 48 h, read-out: Activity. The procedure, abridged:
as §2

SMILES strings stand for the structures.

As to `CC(C)=CCC/C(C)=C/CC/C(C)=C/CC[C@]1(C)CCc2c3c(c(C)c(C)c2O1)OCN(CCCCCCCCCCO)C3`, the growth at 10 µM came to 88% in the test with HL-60(TB); 105% with SW-620; 105% in the test on OVCAR-4; 103% with UACC-62; 85.2% in the test with T47D; 96.5% in test [1]. Moreover, the growth at 10 µM worked out at 97.9% in test [2]; 105% in the test on Malme-3M; 77.6% in the test with K562; 99.2% in test [3]; 91.4% in the test with SNB-75; 78.9% in the test on CAKI-1. For the same compound, the values for the growth at 10 µM in the test on CCRF-CEM and with PC-3 were 87.7% and 84.3%, respectively.
Regarding `CC(C)=CCC/C(C)=C/CC/C(C)=C/CC[C@]1(C)CCc2cc(O)c(C)c(C)c2O1` [GAMMA-TOCOTRIENOL], the growth at 10 µM in the test on HL-60(TB) worked out at 86.5%; in the test on SW-620 it was 110%; with OVCAR-4, 102%; with UACC-62, 108%; in the test with T47D, 82.5%; in test [1], 102%. Moreover, the growth at 10 µM in test [2] worked out at 115%; in the test on Malme-3M, 92.5%; in the test on K562 it was 85%; in test [3] it was 96.9%; in the test with SNB-75 it was 84.3%; in the test with CAKI-1, 89.5%. Also, the values for the growth at 10 µM in the test with CCRF-CEM and in the test on PC-3 were 84% and 96.6%, respectively.
`CC(C)=CCC/C(C)=C/CC/C(C)=C/CC[C@]1(C)CCc2c3c(cc(C)c2O1)OCN(CCCCCCCCCCCCO)C3`: the growth at 10 µM with HL-60(TB) was 27.6%; with SW-620 it was 95.2%; in the test with OVCAR-4, 77.5%; in the test on UACC-62 it was 67.2%; with T47D it was 78.5%; in test [1], 93.2%. In addition, the growth at 10 µM in [2] was 68.7%; with Malme-3M, 106%; with K562 it was 47.4%; in [3], 79.9%; in the test on SNB-75, 97.7%; with CAKI-1, 78.3%. The figures for the growth at 10 µM in the test on CCRF-CEM and with PC-3 were 13.6% and 58.5%, respectively.
With `CC(C)=CCC/C(C)=C/CC/C(C)=C/CC[C@]1(C)CCc2c3c(cc(C)c2O1)OCN(CCCCCCCCCCO)C3`, the growth at 10 µM in the test on HL-60(TB) turned out to be 62.7%; in the test with SW-620, 104%; in the test on OVCAR-4, 92.1%; in the test on UACC-62, 109%; with T47D, 86.1%; in test [1] it was 99%. The growth at 10 µM in test [2] stood at 98.5%; in the test on Malme-3M it was 101%; in the test on K562 it was 45.4%; in test [3] it was 99.9%; with SNB-75, 74.5%; in the test with CAKI-1, 77.9%. In addition, the figures for the growth at 10 µM with CCRF-CEM and with PC-3 were 49.5% and 88.7%, respectively.
For `CC(C)=CCC/C(C)=C/CC/C(C)=C/CC[C@]1(C)CCc2c3c(c(C)c(C)c2O1)OCN(CCCCCCCCCCCCO)C3`, the growth at 10 µM came out at 95% with HL-60(TB); 109% with SW-620; 107% in the test with OVCAR-4; 89.5% in the test on UACC-62; 95.8% with T47D; 103% in test [1]. Further, the growth at 10 µM in test [2] came out at 102%; in the test with Malme-3M it was 101%; with K562, 80.5%; in test [3], 97.9%; in the test with SNB-75, 94.6%; in the test with CAKI-1, 96.2%. Further, the figures for the growth at 10 µM with CCRF-CEM and in the test with PC-3 were 95.2% and 81.3%, respectively.
